This passage reports MIC results from ChEMBL document CHEMBL4118285, “Synthesis and antibacterial activity of novel ketolides with 11,12-quinoylalkyl side chains” (2018).

Common to all, as to format: functional
Assay [1] has as its system Staphylococcus aureus. The experiment in a line: Antibacterial activity against methicillin-sensitive Staphylococcus aureus 11B122 by broth microdilution method. A digest of the protocol: (§1)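 MICs were determined by broth microdilution following CLSI recommendations, with clarithromycin and telithromycin run as reference antibiotics.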
(In general: Dilution methods test growth across graded concentrations, often in twofold steps.)

The subject of assay [2] is Staphylococcus aureus. The experiment in a line: Antibacterial activity against methicillin-resistant Staphylococcus aureus 11B117 by broth microdilution method. A digest of the protocol: (§2)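 MIC values were determined by broth microdilution following Clinical and Laboratory Standards Institute (CLSI) recommendations.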
Assay [3] has as its system Staphylococcus epidermidis. Description: Antibacterial activity against methicillin-sensitive Staphylococcus epidermidis 11X315 by broth microdilution method. In a few lines: as §2
Assay [4] deals with Staphylococcus epidermidis. Description: Antibacterial activity against methicillin-resistant Staphylococcus epidermidis 11C176 by broth microdilution method. In a few lines:
as §2

Assay [5] has as its system Streptococcus pneumoniae. Description: Antibacterial activity against erythromycin-sensitive Streptococcus pneumoniae 11G364 by broth microdilution method. In a few lines: as §1
The test system of assay [6] is Streptococcus pneumoniae. The experiment in a line: Antibacterial activity against erythromycin-resistant Streptococcus pneumoniae 11 J011 by broth microdilution method. A digest of the protocol:
as §2

Assay [7] relates to Streptococcus pyogenes. Description: Antibacterial activity against erythromycin-sensitive Streptococcus pyogenes 11L264 by broth microdilution method. A digest of the protocol: as §1
Assay [8] deals with Streptococcus pyogenes. Description: Antibacterial activity against erythromycin-resistant Streptococcus pyogenes 11 N369 by broth microdilution method. In a few lines: as §2
In assay [9] the test system is Haemophilus influenzae. Description: Antibacterial activity against azithromycin-sensitive Haemophilus influenzae 11P042 by broth microdilution method. In a few lines:
as §1

For assay [10], the system named is Haemophilus influenzae. The experiment in a line: Antibacterial activity against azithromycin-resistant Haemophilus influenzae 11Q373 by broth microdilution method. A digest of the protocol:
as §2

Assay [11] relates to Staphylococcus aureus. Description: Antibacterial activity against methicillin-sensitive Staphylococcus aureus ATCC 29213 by broth microdilution method. A digest of the protocol: as §1
For assay [12], the system named is Staphylococcus aureus. The experiment in a line: Antibacterial activity against methicillin-resistant Staphylococcus aureus ATCC 33591 by broth microdilution method. In a few lines: as §2
Assay [13] has as its system Staphylococcus epidermidis. The experiment in a line: Antibacterial activity against methicillin-sensitive Staphylococcus epidermidis ATCC 12228 by broth microdilution method. A digest of the protocol:
as §1

The subject of assay [14] is Staphylococcus epidermidis. The experiment in a line: Antibacterial activity against methicillin-resistant Staphylococcus epidermidis 13-3 by broth microdilution method. A digest of the protocol:
as §2

For assay [15], the system named is Streptococcus pyogenes. Description: Antibacterial activity against […] Streptococcus pyogenes 12-8 by broth microdilution method. In a few lines: as §1
Assay [16] has as its system Streptococcus pyogenes. Description: Antibacterial activity against methicillin-resistant Streptococcus pyogenes 12-1 by broth microdilution method. In a few lines:
as §2

In assay [17] the test system is Moraxella catarrhalis. The experiment in a line: Antibacterial activity against clarithromycin-sensitive Moraxella catarrhalis 12-1 by broth microdilution method. A digest of the protocol: as §1
The subject of a further assay is Klebsiella pneumoniae. Description: Antibacterial activity against extended spectrum beta-lactamases producing Klebsiella pneumoniae ATCC 700603 by broth microdilution method. A digest of the protocol:
as §1

Assay [18] deals with Moraxella catarrhalis. The experiment in a line: Antibacterial activity against clarithromycin-resistant Moraxella catarrhalis 12-2 by broth microdilution method. In a few lines:
as §2

For a further assay, the system named is Escherichia coli. The experiment in a line: Antibacterial activity against extended spectrum beta-lactamases non-producing Escherichia coli ATCC 25922 by broth microdilution method. In a few lines: as §1
The next assay relates to Pseudomonas aeruginosa. The experiment in a line: Antibacterial activity against Pseudomonas aeruginosa ATCC 27853 by broth microdilution method. In a few lines: as §1

Converted amounts (≈) assume the structure as drawn.

Regarding `CC[C@H]1OC(=O)[C@H](C)C(=O)[C@H](C)[C@@H](O[C@@H]2O[C@H](C)C[C@H](N(C)C)[C@H]2O)[C@](C)(OC)C[C@@H](C)C(=O)[C@H](C)[C@H]2N(CCCSc3cnc4ccccc4c3)C(=O)O[C@]12C`, the MIC against Staphylococcus aureus [1] was 0.125 µg/mL (≈ 0.154 µM); in the assay with Staphylococcus aureus [2], > 64 µg/mL; in assay [3], 0.125 µg/mL (≈ 0.154 µM); in assay [4], 0.125 µg/mL (≈ 0.154 µM); in the assay on Streptococcus pneumoniae [5], 0.008 µg/mL (≈ 0.00983 µM); against Streptococcus pneumoniae [6] it was 0.125 µg/mL (≈ 0.154 µM). Further, the MIC stood at 0.016 µg/mL (≈ 0.0197 µM) in the assay on Streptococcus pyogenes [7], 0.5 µg/mL (≈ 0.614 µM) against Streptococcus pyogenes [8], 16 µg/mL (≈ 19.7 µM) against Haemophilus influenzae [9] and 32 µg/mL (≈ 39.3 µM) with Haemophilus influenzae [10].
Take `CC[C@H]1OC(=O)[C@H](C)[C@@H](O[C@H]2C[C@@](C)(OC)[C@@H](O)[C@H](C)O2)[C@H](C)[C@@H](O[C@@H]2O[C@H](C)C[C@H](N(C)C)[C@H]2O)[C@](C)(OC)C[C@@H](C)C(=O)[C@H](C)[C@@H](O)[C@]1(C)O` [CLARITHROMYCIN]: the MIC in the assay on Staphylococcus aureus [1] is 0.031 µg/mL (≈ 0.0414 µM); in the assay with Staphylococcus aureus [2] it was > 64 µg/mL; in assay [3], 0.125 µg/mL (≈ 0.167 µM); in [4] it was > 64 µg/mL; against Streptococcus pneumoniae [5] it was 0.031 µg/mL (≈ 0.0414 µM); with Streptococcus pneumoniae [6] it was 64 µg/mL (≈ 85.6 µM). For the same molecule, the MIC in the assay with Streptococcus pyogenes [7] was 0.016 µg/mL (≈ 0.0214 µM); in the assay on Streptococcus pyogenes [8], > 64 µg/mL; against Haemophilus influenzae [9], 8 µg/mL (≈ 10.7 µM); with Haemophilus influenzae [10], 8 µg/mL (≈ 10.7 µM); in the assay with Staphylococcus aureus [11], 0.12 µg/mL (≈ 0.16 µM); in the assay on Staphylococcus aureus [12] it was > 256 µg/mL. Also, the MIC was 0.06 µg/mL (≈ 0.0802 µM) in [13]; > 256 µg/mL in assay [14]; 0.03 µg/mL (≈ 0.0401 µM) against Streptococcus pyogenes [15]; 128 µg/mL (≈ 171 µM) in the assay with Streptococcus pyogenes [16]; 0.008 µg/mL (≈ 0.0107 µM) in the assay on Moraxella catarrhalis [17]; 128 µg/mL (≈ 171 µM) against Klebsiella pneumoniae. In addition, the MIC against Moraxella catarrhalis [18] is > 256 µg/mL; with Escherichia coli it was 16 µg/mL (≈ 21.4 µM); with Pseudomonas aeruginosa it was 128 µg/mL (≈ 171 µM).
In the case of `CC[C@H]1OC(=O)[C@H](C)C(=O)[C@H](C)[C@@H](O[C@@H]2O[C@H](C)C[C@H](N(C)C)[C@H]2O)[C@](C)(OC)C[C@@H](C)C(=O)[C@H](C)[C@H]2N(CCCCn3cnc(-c4cccnc4)c3)C(=O)O[C@]12C` [TELITHROMYCIN], the MIC in the assay with Staphylococcus aureus [1] is 0.062 µg/mL (≈ 0.0764 µM); against Staphylococcus aureus [2], > 64 µg/mL; in assay [3], 0.062 µg/mL (≈ 0.0764 µM); in assay [4] it was 0.031 µg/mL (≈ 0.0382 µM); against Streptococcus pneumoniae [5], 0.016 µg/mL (≈ 0.0197 µM); against Streptococcus pneumoniae [6], 0.031 µg/mL (≈ 0.0382 µM). In addition, the MIC was 0.008 µg/mL (≈ 0.00985 µM) with Streptococcus pyogenes [7]; 0.125 µg/mL (≈ 0.154 µM) in the assay with Streptococcus pyogenes [8]; 1 µg/mL (≈ 1.23 µM) in the assay on Haemophilus influenzae [9]; 4 µg/mL (≈ 4.93 µM) with Haemophilus influenzae [10]; 0.015 µg/mL (≈ 0.0185 µM) in the assay on Staphylococcus aureus [11]; > 256 µg/mL in the assay on Staphylococcus aureus [12]. In addition, the MIC in assay [13] is 0.015 µg/mL (≈ 0.0185 µM); in assay [14], > 256 µg/mL; in the assay with Streptococcus pyogenes [15] it was 0.03 µg/mL (≈ 0.0369 µM); against Streptococcus pyogenes [16], > 256 µg/mL; with Moraxella catarrhalis [17], 0.125 µg/mL (≈ 0.154 µM); with Klebsiella pneumoniae it was 64 µg/mL (≈ 78.8 µM). The values for the MIC against Moraxella catarrhalis [18], with Escherichia coli and against Pseudomonas aeruginosa were > 256 µg/mL, 8 µg/mL (≈ 9.85 µM) and 32 µg/mL (≈ 39.4 µM), respectively.
